Source: the EternaBench riboswitch data

Test system: MS2 coat protein
Assay: apparent Kd, MS2 coat protein; higher = weaker binding; RNA-MaP array; FMN 200 µM where present
In short: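 SNAP-549-labelled MS2 coat protein, doubled from 0.7 or 1.5 nM to 3 µM, was titrated over designs transcribed by stalled E. coli RNA polymerase on Illumina sequencing-chip clusters. Titrations were run without and then with constant ligand in 100 mM Tris-HCl pH 7.5, 80 mM KCl, 4 mM MgCl2, BSA, DTT, yeast tRNA and Tween-20. The apparent Kd is the median of filtered per-cluster fits to green signal normalised to red-channel RNA signal and control-cluster median Fmax.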

[1] = designed as: OFF switch for flavin mononucleotide, no ligand
[2] = ligand present: flavin mononucleotide, designed as: OFF switch for flavin mononucleotide
[3] = designed as: ON switch for flavin mononucleotide, no ligand
[4] = ligand present: flavin mononucleotide, designed as: ON switch for flavin mononucleotide

Sequence	apparent Kd [1]	apparent Kd [2]	apparent Kd [3]	apparent Kd [4]
GAUUACAAGUAAGGAUAUGUAUAUGAAACAUAUACAGAAGGUACAUGAGGAUCACCCAUGUUCUUGCAACGCGAAUAUGUAAUC	17.2 nM	21.6 nM	–	–
AAUACGUCAGGAUAUCUGAUGUCUAACUUCGGUUAGACAUCAGAGAAGGGACAUGAGGAUCACCCAUGUAUAAA	51.1 nM	44.9 nM	–	–
GCCGUAAGUGUGAGGAUAUACCUAUGGAUACAUAGGUAGAAGGCACAUGAGGAUCACCCAUGUUCUUAAUCGGC	130 nM	296 nM	–	–
CAUAACUUUGAUCUCUCCUACAUGAGGAUCACCCAUGUUGAGAGAAGGAGGCGGCAGAGUGCUGCCUAGGAUAUCUGAAGGGUC	6.19 nM	7.28 nM	–	–
UGUGAGUUGAUGUUAGAUAGGAGUACAUGAGGAUCACCCAUGUAGGAUAUUCAAAGACGAAGAUAGAAGAAGGACAUAGGUUUC	21.4 nM	18.1 nM	–	–
UGUGUUAUCGGAGGAUAUCGAUAUCAAACAUGAGGAUCACCCAUGUUGAGGAUCACCCAUGUCUACGAGAAGGCCGGCGUACUC	–	–	45.2 nM	50.6 nM
AUGGAUACCACAGGAUAUGCCCGGGAUACCCGGGCAGAAGGGUGGUCCAUCCUAUGUAAAUACAUGAGGAUCACCCAUGUGUCC	–	–	351 nM	257 nM
GACGGUGAUGUAGGAUAUACGCUGGAAUACAGCGUAGAAGGACAUGAGGAUCACCCAUGUAAAGUGUCUCCGAAUAACACCGUC	35.3 nM	68.6 nM	–	–
GUCAGCUCGUGAGGAUAUACAUGUGCUGGAAACAGCACUAUUAUGUUCACAUGAGGAUCACCCAUGUAGAAGGCACGAGCUGAU	16.2 nM	24.9 nM	–	–
ACUUCUAAGCAGAAGGCAGUCAUAGCAUUCGUCAUGUAGACAUGAGGAUCACCCAUGUAUAGUGCUGAGGAUAUGCUUGGAUAG	11.8 nM	10.7 nM	–	–
UCACGGUAUGUAGGAUAUGCAUAGCAUUGCUAUGCAGAAGGACAUGAGGAUCACCCAUGUAUGUAUUCCAUACUAAUCCCGUGU	6.15 nM	6.09 nM	–	–
AUAGCUCUCUAGAAGGACCAAGCAGUAUACCAUCAGGUAUAUACGCUAGGUAGGAUAUGGGACAUGAGGAUCACCCAUGUGUAG	–	–	53.9 nM	33.9 nM
UUGUUAUAUGUAGGAUAUGCAUAUUAUUAUUAUGCAGAAGGACAUGAGGAUCACCCAUGUAUAUUAUUAUUAUAUAUUAUAUAU	28.3 nM	41.6 nM	–	–
UAUUUACAUGAGGAUCACCCAUGUUAGGAUAUGUUUCUAUCGUCGAAAGAUGAUAUUUGCAGAAGGGACAUUAU	20.5 nM	23.3 nM	–	–
ACGGCUAACCCAGUUUAAAUCUCAAGAAGGGUACACUGGGCAAGGUACAUGAGGAUCACCCAUGUACAGGAUAUUGAGAUGAGA	25.6 nM	45.4 nM	–	–
UUUUCGAACCGAGGAUAUCCUUAUAAGAAACAUGAGGAUCACCCAUGUAAAGGGAAUUAUUUGAAGGAGAAGGCGGAUUUUGUU	–	–	50.1 nM	32 nM
GUGGUCAGACAUGAGGAUCACCCAUGUGGAAUAAAUAAGGUUUAGGAUAUGGAAUAUAGGAUAUACCAGAAGGGAGGGUUGGUG	–	–	142 nM	146 nM
GUCAGCUCGUGAGGAUAUACAUCACUGCUUCGGCAGUGUAUUAAGAGUACAUGAGGAUCACCCAUGUAGAAGGCACGAGCUGAU	17.3 nM	19.6 nM	–	–
GCAGGUCGGAAGGAUAUGAAUCUGCUCGCAGUUUCAGAAGGUCUGACAUGAGGAUCACCCAUGUUGGGCGCAUC	56.5 nM	236 nM	–	–
GGUUGGCGAGGAUAUACAUGAGGAUCACCCAUGUGAGAGAAAAAAGUGAGAACGAAAAGUAGAAGGCGCUGACG	43.5 nM	176 nM	–	–
CUCAGCUCGUCAGGAUAUACGUCACUGCUUCGGCAGUGUGGUAAGAUCACAUGAGGAUCACCCAUGUAGAAGGGACGAGCUGAC	12.7 nM	316 nM	–	–
UUUUAACAUGAGGAUCACCCAUGUGAGGAUAUCGAAAUUUAUAUUAAUAUUUUUAUAUCGAGAAGGCACAUUUU	92.8 nM	78.4 nM	–	–
AUAGGCCUAGGAUAUACAUGAGGAUCACCCAUGUUAACACUUCAAUCAAGUUAAUAUUGUAGAAGGAGGAAUAA	30.4 nM	29.4 nM	–	–
AAAUCCGCUGAGGAUAUCAUGACUGAGAGGUCAUGAGAAGGCGGUACAUGAGGAUCACCCAUGUCUAUGGGCAA	492 nM	454 nM	–	–

Sequence	apparent Kd [1]	apparent Kd [2]	apparent Kd [3]	apparent Kd [4]
UGGAUGGUAUGAGGAUAUGCGCGCGAAACGCGCGCAGAAGGCAUGUCAAUAGACAUGAGGAUCACCCAUGUACUAUCCAUCCAC	–	–	121 nM	9.41 nM
GUCGGAAACGACAAAAGUAUGGAUCCAGAAGGCAUGAUACAUGAGGAUCACCCAUGUCUAAGACAUGAGGAUAUGGAUCCAUAC	–	–	13.7 nM	4.77 nM
GCUGCAUAGGCAGGAUAUGCAAUAAUUUAAAUAAAAUAUAAUAAAUUAACAUGAGGAUCACCCAUGUAGAAGGGCCUGUGCAGU	19.8 nM	19.2 nM	–	–
AUACUCAUGUAAGGAUAUGCAGCCGUUUCGGCUGCAGAAGGUACUAUAAUACAUGAGGAUCACCCAUGUCUUUUUAAUUUAGAC	–	–	153 nM	39.9 nM
AAAGCACGAGGAUAUACAUGAGGAUCACCCAUGUAUAACCAACAUAGGUGAUCCUCAUGUAGAAGGCGUGCAAA	18.6 nM	18.4 nM	–	–
GGUUCUAGAGGAUAUACAAACUGAUCCUCAGAGCGCCGGCCACAUGAGGAUCACCCAUGUAGAAGGUUGGAAUC	20.3 nM	11.6 nM	–	–
GUCAGCUCGUGAGGAUAUACAACACUGCUUCGGCAGUGUGUUAAGAUCACAUGAGGAUCACCCAUGUAGAAGGCACGAGCUGAU	7.69 nM	88.9 nM	–	–
GCCAGGCAUGUAGGAUAUCCAUUGCGUCGCGUUGGAGAAGGGCAGCACACAUGAGGAUCACCCAUGUGGUCUCCCAUGAUGUGU	209 nM	223 nM	–	–
UAGAAGUCAGGAUAUGCAUGGCGGGACUUGCGUCGUGGCGUGCAGAAGGGACAUGAGGAUCACCCAUGUGGAGG	152 nM	219 nM	–	–
GUUGUGUAAGGAUAUGCCUGGCCGUGAGGCCAGAUUGAAUGGCAGAAGGUACAUGAGGAUCACCCAUGUACGGG	33.2 nM	188 nM	–	–
GAGCGGCGUACAGGAUAUCCUACAUGAGGAUCACCCAUGUCACAUUUACACGAGAACGUGUACGAGGAGAAGGGUGGGUUCGUG	–	–	287 nM	588 nM
UCCGCCAAAGGAUAUACUGGGCGUUAAAAUCCUCUUAAAAGACAUGAGGAUCACCCAUGUAGAAGGUUGAGGAA	209 nM	575 nM	–	–
AUUCCUAAUGUUAGGAUAUGCGACGGGUGACCGUUGCAGAAGGAACAUGAGGAUCACCCAUGUUUAAUAAAAUC	17.3 nM	111 nM	–	–
UAUUAGUAAGGAUAUGAGACGUAGGACGCAAGUCCUACGUCUCAGAAGGUACAUGAGGAUCACCCAUGUUUAUU	18.1 nM	24.4 nM	–	–
GUCAGCUCGUGAGGAUAUACAACACUGCUUCGGCAGUGUAUUAAGAUCACAUGAGGAUCACCCAUGUAGAAGGCACGAACUGAU	12.9 nM	212 nM	–	–
ACUCGAUUUUUGGGUUUACUAUAUGAGGAUAUCAUACAUCUAUACAUGAGGAUCACCCAUGUUACUGAGAAGGCAUAUAUAAUA	–	–	17.3 nM	6.77 nM
AACAAUCUAUCUGAGGAUAUCAUGAAAAAAACAUGAGGAUCACCCAUGUGCAGGAAAACUGCAUAUGAGAAGGCAGAUAGAUUGC	–	–	590 nM	26.8 nM
UGUUACUAGUAAGGAUAUACUUGCAAUUAGCUUGUAGAAGGUACAGUCUUUUGUAUAACAUGUUUACAUGAGGAUCACCCAUGU	–	–	10.4 nM	9.05 nM
GGUACUCAAAGAGUACAAGAAAGAACAUGAGGAUCACCCAUGUAGGAUAUGCUACUCAAAGAGUAGCAGAAGGACAUGUGCAGC	30.6 nM	103 nM	–	–
CUAAAUCAUGUAGGAUAUGCAUGGCGAAGCUACGCAGAAGGACAUGAGGAUCACCCAUGUCUCUCCGUCUGCGAACAGACGGAG	19.6 nM	104 nM	–	–
CGGCGGAAAGGAUAUGCAUUAAUAUCAAUAUGUGGGCCACGACAUGAGGAUCACCCAUGUAGAAGGUUCAGCCG	21.8 nM	16.8 nM	–	–
GAGCUCGAUGAGAAGGGUUACAUGAGGAUCACCCAUGUCGACCUUGGCGUAACAGGAUAUCAUCGGGCUCAGUGCGUUGACACA	29.2 nM	171 nM	–	–
GGGUGAGCUCAAGGAUAUCCAAAUCGGUUACAUGAGGAUCACCCAUGUCCGGGCGAAUAAAGGCCGGAGAAGGUGAGGGCCCUC	–	–	67.5 nM	180 nM
AACCCUUGAGGAUAUUAAACAAAUCACAUGAGGAUCACCCAUGUGCAUACCUCGUGGCUUUGAGAAGGCAGUCGGG	34.9 nM	39.2 nM	–	–
